Assay outcomes (PubChem)
L major viab – reduces viability of Leishmania major promastigotes | resazurin fluorescence viability | AID 1063 | inhibition, % at 10 µM | actives 9% (n = 200,000);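 note: promastigotes grown with compound for 44 hours at 28 °C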
ABCB1 inh – inhibitors of human ABCB1 transporter, ABCG2 counter-screen; CCRF-Adr cells, JC-1 efflux, flow cytometry; inhibition, % at 6.6 µM; actives 0.067% (n = 190,000); AID 1326; in the data active = inhibition above about 40%;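 note: 0% = vehicle and 100% = reference inhibitor; higher value means more JC-1 retained so stronger ABCB1 efflux block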
GSH bead fluor – compound fluoresces at 488/530 nm on GSH beads | GSH beads flow cytometry, compound fluorescence 488/530 nm; active compounds read high | fluorescence (KMESF) at 10 µM | actives 0.25% (n = 190,000) | AID 1776; in the data active = fluorescence above about 89;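 note: glutathione beads carrying GST-tagged Bcl family fusion proteins plus one bare bead set; values are compound well signal with DMSO vehicle wells as background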
ABCG2 block – blocks JC-1 efflux by human ABCG2 transporter; Q9UNQ0; IgMXP3 cells, flow cytometry; inhibition, % at 6.6 µM; actives 0.1% (n = 190,000); AID 1325;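 active = inhibition above 80%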;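 note: 0% = DMSO and 100% = nicardipine control wells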
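Measure – % inhibition of efflux relative to nicardipine and DMSO · Test system – ABCG2 IgMXP3 and barcoded ABCB1 CCRF-Adr cell mix · Control set – nicardipine as high control, DMSO as low control · Compound – one concentration, 6.6 µM final · Signal – flow cytometry of retained JC-1 fluorescence · Timing – 10 min exposure at 25 °C with rotation, no wash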
PKD1 inh – inhibitors of human PKD1 kinase. Q15139. PKD1 kinase fluorescence polarization assay. inhibition, % (concentration not given with the values). actives 0.056% (n = 200,000)
Avidin fluor – avidin bead compound fluorescence profile; Avidin beads, compound fluorescence 488/530 nm, flow cytometry; active compounds read high; fluorescence (KMESF) at 10 µM; AID 1775; actives 0.38% (n = 220,000); in the data active = fluorescence above about 47
* marks the source's active call; other numbers are inactive results; . = not tested or not shown. The entries come from a sample that favours hits as a whole. Cut-off read from the data, not from the text of the source, unless noted: active = inhibition above about 50%; inactive = the rest.

SMILES	L major viab	ABCB1 inh	GSH bead fluor	ABCG2 block	PKD1 inh	Avidin fluor
CN(Cc1ccccc1)CC(O)COc1ccc(CNCc2nccn2C)cc1 (stereo not given)	20	0	18	1	-4	10
O=C1CCCN1CCCNc1ncnc2c1[nH]c1ccc(Cl)cc12	39	1	17	2	-3	30
CC(N)c1ccc(Cl)cc1Cl (stereo not given)	-7	0	11	14	11	23
CS(=O)(=O)N1CCC(Oc2ccccc2C(=O)N2CCNC(=O)C2)CC1	-2	0	22	1	9	7
CC1=NN(c2ccc(C)c(C)c2)C(=O)/C1=C/c1ccc2c(c1)n(C)c(=O)n2C	97*	.	9	1	-3	13
CCOc1ccc(C(=O)NCCN2CCCC2)cc1	-3	0	10	0	-6	13
CC(C)OC(=O)c1c(NC(=O)Cn2cnc([N+](=O)[O-])n2)sc2c1CCCC2	85*	2	18	9	5	.
CCNc1ccccc(C(=O)/C=C/c2ccc3c(c2)OCO3)c1=O	63*	0	21	-2	7	23
COc1ccc(/C=C/C(O)=C2/C(=O)N(C)C3(C)CC2c2ccccc2O3)cc1 (stereo not given)	80*	0	10	1	13	24
COc1ccc2c(c1)nc(N)n2Cc1ccccc1	64*	0	49	0	-11	6
COC(=O)C1CCN(c2ccc([N+](=O)[O-])cc2)CC1	-9	0	10	6	-6	23
COc1ccc(-c2csc(CCN3N=C(C)CC3=O)n2)cc1	5	0	12	19	-1	10
COc1ccc(OC)c(NC(=O)CN(c2ccc(C(C)C)cc2)S(=O)(=O)c2c(C)noc2C)c1	52*	2	26	9	4	7
c1cc(N2CCCC2)ccc1C(c1nnnn1C1CCCCC1)N1CCOCC1 (stereo not given)	88*	0	21	0	-4	38
CC(C)C(=O)NC(c1ccco1)c1ccc2cccnc2c1O (stereo not given)	100*	1	24	6	-21	25
CC1=Nn2c(nnc2-c2n[nH]c3c2CCC3)SC1	5	1	51	4	-7	7
Cc1nn(C)cc1CNCc1c(C(=O)N2CCCCC2)nc2c(C)cccn12	-3	0	24	3	2	10
S=c1[nH]nc(-c2cc(-c3ccccc3)n[nH]2)n1/N=C/C(Br)=C/c1ccccc1	.	.	.	.	.	7
COc1ccc(C(=O)NNC(=O)CN2CCC(n3nnc4cc(F)ccc43)CC2)cc1	50*	.	9	79	-12	10
O=c1c(Cl)c(NCCCO)cnn1-c1nc2ccccc2[nH]1	5	0	18	0	0	4
CCNC(=S)N(Cc1cc2cccc(C)c2[nH]c1=O)C1CCCC1	97*	.	10	4	-9	14
CC(=O)Nc1ccc(NC2=C/C(=N/S(=O)(=O)c3cccs3)c3ccccc3C2=O)cc1	100*	0	10	0	-6	20
CCOc1ccccc1N(CC(=O)Nc1cc(OC)ccc1OC)S(C)(=O)=O	84*	1	17	2	-5	35
O=C(Nc1nc2ccc(F)cc2s1)c1cccc(S(=O)(=O)N2CCc3ccccc32)c1	5	0	5	-1	4	1
O=C(Nc1nc(-c2ccccn2)cs1)c1cc2ccccc2o1	100*	-1	16	5	-2	11
SMILES	L major viab	ABCB1 inh	GSH bead fluor	ABCG2 block	PKD1 inh	Avidin fluor
OCC1(Cc2ccccc2)CCN(Cc2cccc(F)c2F)CC1	13	0	10	0	-2	4
O=C(c1ccccc1)N1CCN(Cc2cccc(Oc3ccccc3)c2)CC1	-4	1	9	1	6	7
Cc1nnsc1SCC(=O)O	-4	0	15	-1	4	12
Cc1cc(Cl)cc(C)c1OCCCCN1CCOCC1	100*	0	26	2	-5	8
Cc1ccc(C2=N/C(=C/N3CCOCC3)C(=O)O2)cc1	16	1	30	6	-4	9
COc1ccccc1N1CCN(CCCOc2ccc(F)cc2)CC1	9	0	54	1	3	11
Cc1ccc2nc(SC(C)C(=O)N3CCOCC3)[nH]c2c1 (stereo not given)	10	1	11	9	5	10
Cc1cc(C(=O)CCl)c(C)n1CCc1ccc(Cl)cc1	101*	1	11	15	-2	10
CCCCNC(=O)N1c2ccccc2CC1C (stereo not given)	1	0	12	10	-2	9
O=C(CSc1oc(-c2cccs2)nc1S(=O)(=O)c1ccccc1)NC1CCCCC1	98*	6	23	13	2	14
Cc1ccc(NC(=O)CCl)cc1S(=O)(=O)N1CCCCCC1	91*	0	12	2	3	22
O=C(N/N=C/c1ccccc1OCc1ccccc1)c1cccnc1	75*	5	3	50	-12	9
CN(C)c1ccc(/C=C(/C(=O)c2ccc(Cl)cc2Cl)n2cncn2)cc1	51*	-1	9	-6	-9	19
O=C(NCCNC1CCC(c2ccccc2)CC1)c1ccc(F)cc1 (stereo not given)	94*	1	17	1	6	9
CC(C)S(=O)(=O)c1cnc(-c2cccnc2)nc1N	.	.	.	.	.	8
COc1cc(NC(=S)Nc2ccccn2)cc(OC)c1	5	-1	11	-5	4	13
O=C(COc1ccccc1C(=O)Nc1ccccc1)NCCc1ccccc1	-3	1	17	5	-6	8
CCOC(=O)c1ccc(N=c2sc(C(=O)OC)cc(=O)n2CCCN2CCOCC2)cc1	100*	3	27	4	-13	7
CCOC(=O)N1c2ccccc2C=CC1OCC (stereo not given)	-6	0	18	-1	6	7
CC1CCc2c(C(=O)OCC(=O)Nc3cccc(S(=O)(=O)N4CCCCCC4)c3)csc2C1 (stereo not given)	83*	0	7	0	4	12
Cc1ccccc1NC(=O)OCc1cccnc1Oc1ccc(Cl)cc1	16	0	15	0	0	7
COC(=O)c1ccc(Cn2cnc3c(cnn3-c3ccc(Cl)cc3)c2=O)o1	-5	1	23	20	-1	5
Cc1cc(N2CCOCC2)nc(NCc2ccccc2)n1	9	0	259*	1	1	5
Oc1ccc(CN2CCC(Cc3ccccc3)CC2)c2cccnc12	101*	1	11	2	3	11
